Laboratory results from ChEMBL document CHEMBL2169797, “Rediocide A, an Insecticide, induces G-protein-coupled receptor desensitization via activation of conventional protein kinase C” (J Nat Prod, 2012).
Active and inactive are the calls of the source. No cut-off for these calls is given here.

Experiments:
[1] = (§1) Inhibition of Drosophila MthB expressed in HEK293 cells assessed as inhibition of SunA1-30-induced calcium influx incubated for 10 mins prior to SunA1-30 addition by Fluo-4-AM based fluorimetry; assay type: cell-based
Outline: (§2)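 HEK293 cells stably co-expressing the receptor and Gα16, seeded 3 × 10^4/well overnight. Loaded with 2 μM Fluo-4 AM in HBSS (pH 7.4, 250 μM sulfinpyrazone) 45 min at 37 °C, then pretreated with compound. Receptor-specific agonist added (SunA1-30 for Mth-B). Calcium recorded at ex 485/em 525 nm. IC50 from nonlinear regression; mean ± SEM, n = 3.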

HEK293 = experiment: as §1; assay type: cell-based; outline: as §2
[2] = biological target: T1, Alpha-1A adrenergic receptor (Homo sapiens, UniProt P35348); experiment: Inhibition of adrenergic receptor 1a expressed in HEK293 cells assessed as inhibition of calcium influx after 10 mins by Fluo-4-AM based fluorimetry; assay type: functional, cell-based; outline: as §2
T1 sequence (P35348 whole entry): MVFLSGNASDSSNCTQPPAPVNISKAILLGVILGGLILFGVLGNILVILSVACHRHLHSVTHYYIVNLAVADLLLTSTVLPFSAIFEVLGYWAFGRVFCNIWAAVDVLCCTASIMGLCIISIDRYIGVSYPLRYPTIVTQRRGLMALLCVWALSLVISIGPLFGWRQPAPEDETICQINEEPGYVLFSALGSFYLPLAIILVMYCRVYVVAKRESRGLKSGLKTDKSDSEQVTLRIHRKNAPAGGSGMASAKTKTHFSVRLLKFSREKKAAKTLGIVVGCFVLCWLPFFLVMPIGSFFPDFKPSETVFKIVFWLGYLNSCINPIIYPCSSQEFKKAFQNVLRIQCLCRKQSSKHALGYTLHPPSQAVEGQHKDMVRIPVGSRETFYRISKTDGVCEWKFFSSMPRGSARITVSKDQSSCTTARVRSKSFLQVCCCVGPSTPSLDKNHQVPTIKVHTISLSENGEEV

[3] = biological target: T2, Alpha-1B adrenergic receptor (Homo sapiens, UniProt P35368); experiment: Inhibition of adrenergic receptor 1b receptor expressed in HEK293 cells assessed as inhibition of calcium influx after 10 mins by Fluo-4-AM based fluorimetry; assay type: functional, cell-based; outline: as §2
T2 sequence (P35368 whole entry): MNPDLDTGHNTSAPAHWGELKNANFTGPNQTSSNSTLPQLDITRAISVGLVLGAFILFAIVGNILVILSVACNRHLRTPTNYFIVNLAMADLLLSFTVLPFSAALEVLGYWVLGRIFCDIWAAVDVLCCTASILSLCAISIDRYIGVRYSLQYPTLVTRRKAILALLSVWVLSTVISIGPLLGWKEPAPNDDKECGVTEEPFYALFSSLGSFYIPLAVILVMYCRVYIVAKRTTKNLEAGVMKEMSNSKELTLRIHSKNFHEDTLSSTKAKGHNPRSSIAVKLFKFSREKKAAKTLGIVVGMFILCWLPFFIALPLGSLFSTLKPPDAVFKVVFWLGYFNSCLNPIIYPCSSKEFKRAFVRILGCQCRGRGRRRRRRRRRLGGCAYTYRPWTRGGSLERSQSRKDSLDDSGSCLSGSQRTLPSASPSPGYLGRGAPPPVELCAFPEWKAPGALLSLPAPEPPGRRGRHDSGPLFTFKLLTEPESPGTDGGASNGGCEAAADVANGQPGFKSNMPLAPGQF

[4] = biological target: T3, C-C chemokine receptor type 6 (Homo sapiens, UniProt P51684); experiment: Inhibition of CCR6 expressed in HEK293 cells assessed as inhibition of calcium influx after 10 mins by Fluo-4-AM based fluorimetry; assay type: functional, cell-based; outline: as §2
T3 sequence (P51684 whole entry): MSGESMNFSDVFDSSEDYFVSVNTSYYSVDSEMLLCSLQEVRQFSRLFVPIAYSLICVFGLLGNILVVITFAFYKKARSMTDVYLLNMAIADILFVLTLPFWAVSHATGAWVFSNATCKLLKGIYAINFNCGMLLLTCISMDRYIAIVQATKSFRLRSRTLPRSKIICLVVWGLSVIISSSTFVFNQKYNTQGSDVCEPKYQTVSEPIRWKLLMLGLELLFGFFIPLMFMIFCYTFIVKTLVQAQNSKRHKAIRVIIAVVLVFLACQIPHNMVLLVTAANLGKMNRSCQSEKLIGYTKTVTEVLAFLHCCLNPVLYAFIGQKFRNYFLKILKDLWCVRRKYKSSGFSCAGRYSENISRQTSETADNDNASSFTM

Glucagon receptor [5] = biological target: T4, Glucagon receptor (Homo sapiens, UniProt P47871); experiment: Inhibition of GCGR expressed in HEK293 cells assessed as inhibition of calcium influx after 10 mins by Fluo-4-AM based fluorimetry; assay type: functional, cell-based
Outline: (§3)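 HEK293 cells stably co-expressing GCGR and Gα16 (G418/blasticidin selected) were seeded at 3 × 10^4 cells/well and cultured overnight. They were loaded with 2 μM Fluo-4 AM in HBSS (pH 7.4, 250 μM sulfinpyrazone) at 37 °C for 45 min, held 10 min at room temperature, then given agonist. Calcium was read at ex 485/em 525 nm. IC50 came from nonlinear regression, means ± SEM, n = 3.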

Glucagon receptor [6] = biological target: T4, Glucagon receptor; experiment: Agonist activity at GCGR expressed in HEK293 cells assessed as calcium influx at 1 uM by Fluor-4-AM based fluorimetry; assay type: functional, cell-based
Outline: (§4)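 HEK293 cells stably co-expressing GCGR and Gα16, selected with G418/blasticidin, seeded 3 × 10^4/well overnight. Loaded with 2 μM Fluo-4 AM in HBSS with sulfinpyrazone, pH 7.4, 45 min at 37 °C. First stimulation with compound, 100 nM glucagon or 1% DMSO. After 30 min cells washed and restimulated with 100 nM glucagon. Calcium read at ex 485/em 525 nm. Three independent experiments, each in triplicate.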

Glucagon receptor [7] = biological target: T4, Glucagon receptor; experiment: Induction of GCGR desensitization expressed in HEK293 cells assessed as reduction in glucagon-induced calcium influx at 1 uM incubated for 30 mins prior to glucagon-induction by Fluo-4-AM based fluorimetry; assay type: functional, cell-based; outline: as §4
Glucagon receptor [8] = biological target: T4, Glucagon receptor; experiment: Activation of pDsRed-tagged GCGR expressed in HEK293 cells assessed as receptor internalization at 1 uM incubated after 30 mins by Hoechst staining-based fluorescence microscopy; assay type: cell-based
Outline: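 HEK293 cells transfected with pDsRed-GCGR, grown overnight on coverslips. Stimulated 30 min at 37 °C, with 1% DMSO as negative control. Fixed in 4% formaldehyde/PBS, nuclei stained with Hoechst 33342. Surface versus internalized receptor scored by fluorescence microscopy.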

[9] = biological target: T5, Protein kinase C (PKC) (Homo sapiens) (UniProt O94806+P41743+P17252+P05129+Q05655+P05771+Q05513+Q02156+P24723+Q15139+Q04759); experiment: Induction of PKC phosphorylation in HEK293 cells at 1 uM by Western blot analysis; assay type: cell-based; details: TDE = time-dependent effect
Outline: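 HEK293 cells serum-starved 4 h, then treated for various durations at 37 °C, with 100 nM TPA as reference. Lysates run on 10% SDS-PAGE and immunoblotted with an antibody detecting phosphorylated conventional and novel PKC isoforms (1:1000). Signal normalized to GAPDH, detected by ECL. Mean ± SEM, n = 3; two-tailed t test.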

[10] = biological target: T5, Protein kinase C (PKC) (Homo sapiens); experiment: Induction of PKC phosphorylation in HEK293 cells at 1 uM by Western blot analysis in presence of GF109203 X; assay type: cell-based
Outline: (§5)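 Serum-starved (4 h) HEK293 cells. Phospho-PKC induced by compound (1 μM) or TPA (100 nM), each in the presence of GF109203 X (1 μM) or rottlerin (10 μM). Read by Western blot with phospho-PKC antibody, normalized to GAPDH. Mean ± SEM, n = 3; two-tailed t test.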

[11] = biological target: T5, Protein kinase C (PKC) (Homo sapiens); experiment: Induction of PKC phosphorylation in HEK293 cells at 1 uM by Western blot analysis in presence of rotterin; assay type: cell-based; outline: as §5
[12] = biological target: Protein kinase C alpha type (Homo sapiens) (UniProt P17252); experiment: Activation of human GFP-tagged PKCalpha expressed in HEK293 cells assessed as translocation from cytoplasm to membrane at 1 uM after 30 mins by Hoechst staining-based fluorescence microscopy; assay type: cell-based
Outline: (§6)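 HEK293 cells transfected with pCR259hPKCα-GFP, grown overnight on coverslips. Pretreated 15 min at 37 °C with GF109203 X or vehicle, then stimulated 30 min. Fixed in 4% formaldehyde/PBS, nuclei stained with Hoechst 33342 10 min at room temperature. GFP-PKCα membrane translocation imaged by inverted fluorescence microscopy.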

[13] = biological target: Protein kinase C alpha type (Homo sapiens) (UniProt P17252); experiment: Activation of human GFP-tagged PKCalpha expressed in HEK293 cells assessed as translocation from cytoplasm to membrane at 1 uM after 30 mins by Hoechst staining-based fluorescence microscopy in presence of GF109203X; assay type: cell-based; outline: as §6
Glucagon receptor [14] = biological target: T4, Glucagon receptor; experiment: Agonist activity at GCGR expressed in HEK293 cells assessed as calcium influx at 1 uM by Fluor-4-AM based fluorimetry in presence of GF109203X; assay type: functional, cell-based
Outline: (§7)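 Setup as for the GCGR calcium assay (stable GCGR/Gα16 HEK293, 2 μM Fluo-4 AM, HBSS pH 7.4). Cells preincubated 15 min with 10 μM GF109203X. Then first stimulation with compound, 100 nM glucagon or 1% DMSO. After 30 min cells washed, restimulated with 100 nM glucagon, calcium read at ex 485/em 525 nm. Three independent experiments in triplicate.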

Glucagon receptor [15] = biological target: T4, Glucagon receptor; experiment: Induction of GCGR desensitization expressed in HEK293 cells assessed as reduction in glucagon-induced calcium influx at 1 uM incubated for 30 mins prior to glucagon-induction by Fluo-4-AM based fluorimetry in presence of GF109203X; assay type: functional, cell-based; outline: as §7
Glucagon receptor [16] = biological target: T4, Glucagon receptor; experiment: Induction of GCGR desensitization expressed in HEK293 cells assessed as reduction in glucagon-induced calcium influx at 1 uM incubated for 30 mins prior to glucagon-induction by Fluo-4-AM based fluorimetry in presence of rottlerin; assay type: functional, cell-based
Outline: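 Stable GCGR/Gα16 HEK293 cells loaded with 2 μM Fluo-4 AM, then preincubated 15 min with 10 μM rottlerin. First stimulation with compound, 100 nM glucagon or DMSO. After 30 min cells washed and restimulated with 100 nM glucagon. Intracellular calcium recorded at ex 485/em 525 nm. Three independent experiments in triplicate.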

Glucagon receptor [17] = biological target: T4, Glucagon receptor; experiment: Agonist activity at GCGR expressed in HEK293 cells assessed as calcium influx at 100 nM by Fluor-4-AM based fluorimetry; assay type: functional, cell-based; outline: as §3
Glucagon receptor [18] = biological target: T4, Glucagon receptor; experiment: Induction of GCGR desensitization expressed in HEK293 cells assessed as reduction in calcium influx at 100 nM incubated for 30 mins prior to second-induction by Fluo-4-AM based fluorimetry; assay type: functional, cell-based
Outline: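 GCGR/Gα16 stable HEK293 cells were loaded with Fluo-4 AM and given a first stimulation (100 nM glucagon or test agent; 1% DMSO as the negative control). After a 30 min incubation, cells were washed and restimulated with 100 nM glucagon, and intracellular calcium was recorded at ex 485/em 525 nm. There were three independent experiments, each in triplicate.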

Glucagon receptor [19] = biological target: T4, Glucagon receptor; experiment: Activation of pDsRed-tagged GCGR expressed in HEK293 cells assessed as receptor internalization at 100 nM incubated after 30 mins by Hoechst staining-based fluorescence microscopy; assay type: cell-based
Outline: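 HEK293 cells transfected with pDsRed-GCGR were seeded on coverslips, cultured overnight, then stimulated at 37 °C for 30 min, with 1% DMSO as the negative control. Cells were fixed in 4% formaldehyde in PBS and nuclei were stained with Hoechst 33342 for 10 min at room temperature. Receptor surface versus internalized location was judged by fluorescence microscopy.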

Glucagon receptor [20] = biological target: T4, Glucagon receptor; experiment: Agonist activity at GCGR expressed in HEK293 cells assessed as calcium influx at 100 nM by Fluor-4-AM based fluorimetry in presence of GF109203X; assay type: functional, cell-based
Outline: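 Fluo-4 AM-loaded GCGR stable HEK293 cells were preincubated with 10 μM GF109203X for 15 min, then stimulated with 100 nM glucagon, test agent or 1% DMSO. After 30 min they were washed and restimulated with 100 nM glucagon, with calcium read fluorimetrically. There were three independent experiments, each in triplicate.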

T4 sequence (P47871 whole entry): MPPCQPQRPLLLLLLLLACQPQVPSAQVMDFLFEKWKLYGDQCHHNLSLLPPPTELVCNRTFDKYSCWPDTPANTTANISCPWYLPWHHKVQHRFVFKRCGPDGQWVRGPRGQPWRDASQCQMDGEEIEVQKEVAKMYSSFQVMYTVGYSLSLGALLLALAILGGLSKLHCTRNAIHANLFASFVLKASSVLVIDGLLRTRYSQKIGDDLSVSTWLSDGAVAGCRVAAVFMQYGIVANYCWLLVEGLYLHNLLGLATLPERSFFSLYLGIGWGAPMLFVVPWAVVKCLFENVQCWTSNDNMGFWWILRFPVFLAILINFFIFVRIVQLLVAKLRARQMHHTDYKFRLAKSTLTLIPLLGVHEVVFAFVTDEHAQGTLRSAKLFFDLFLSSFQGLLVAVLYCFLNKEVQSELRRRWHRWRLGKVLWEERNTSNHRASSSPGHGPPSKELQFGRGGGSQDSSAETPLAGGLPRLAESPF

## CC(C)CC(=O)O[C@H]1/C=C/C=C/C(=O)O[C@H]2[C@@H](C)C[C@@H]3[C@]2(O)[C@H](O)[C@@]2(CO)O[C@H]2[C@H]2[C@H]4OC5(c6ccccc6)O[C@@H]([C@@H](C)[C@@]23O5)[C@@]4(O)[C@](C)(O)C[C@H]2CC[C@H]1[C@H]2C [REDIOCIDE A]
[1]
  IC50: 88 nM
HEK293
  inhibition: Dose-dependent effect
[2]
  IC50: 13 nM
[3]
  IC50: 215 nM
[4]
  IC50: 261 nM
Glucagon receptor [5]
  IC50: 4 nM
Glucagon receptor [6]
  Activity: inactive
Glucagon receptor [7]
  Activity: Active
Glucagon receptor [8]
  Activity: Active
[9]
  Activity: tde
[10]
  Activity: inactive
[11]
  Activity: Active
[12]
  Activity: Active
[13]
  Activity: inactive
Glucagon receptor [14]
  Activity: inactive
Glucagon receptor [15]
  Activity: inactive
Glucagon receptor [16]
  Activity: Active

## GLUCAGON
Glucagon receptor [17]
  Activity: Active
Glucagon receptor [18]
  Activity: Active
Glucagon receptor [19]
  Activity: Active
Glucagon receptor [20]
  Activity: Active
